Our source for the IC50, inhibition and CLint scaled values is ChEMBL document CHEMBL3393009 (J Med Chem, 2015).

Data set [1] concerns the target T1, Leucine-rich repeat serine/threonine-protein kinase 2 (Homo sapiens, UniProt Q5S007). In words: Inhibition of full length LRRK2 (unknown origin) expressed in HEK293 cells assessed as reduction in S935 phosphorylation incubated for 90 mins by ELISA method. It is filed as cell-based.
The target of data set [2] is T2, Tyrosine-protein kinase JAK1 (Homo sapiens, UniProt P23458). In words: Inhibition of JAK1 (JH1 domain-catalytic) (unknown origin) at 1 uM.
Data set [3] deals with T2, Tyrosine-protein kinase JAK1. The data set can be described thus: Inhibition of JAK1 (JH2 domain-pseudokinase) (unknown origin) at 1 uM.
Data set [4] deals with T3, Tyrosine-protein kinase JAK2 (Homo sapiens, UniProt O60674). The data set can be described thus: Inhibition of JAK2 (JH1 domain-catalytic) (unknown origin) at 1 uM.
The target in data set [5] is T4, Tyrosine-protein kinase JAK3 (Homo sapiens) (UniProt P52333).
T4 sequence (whole entry): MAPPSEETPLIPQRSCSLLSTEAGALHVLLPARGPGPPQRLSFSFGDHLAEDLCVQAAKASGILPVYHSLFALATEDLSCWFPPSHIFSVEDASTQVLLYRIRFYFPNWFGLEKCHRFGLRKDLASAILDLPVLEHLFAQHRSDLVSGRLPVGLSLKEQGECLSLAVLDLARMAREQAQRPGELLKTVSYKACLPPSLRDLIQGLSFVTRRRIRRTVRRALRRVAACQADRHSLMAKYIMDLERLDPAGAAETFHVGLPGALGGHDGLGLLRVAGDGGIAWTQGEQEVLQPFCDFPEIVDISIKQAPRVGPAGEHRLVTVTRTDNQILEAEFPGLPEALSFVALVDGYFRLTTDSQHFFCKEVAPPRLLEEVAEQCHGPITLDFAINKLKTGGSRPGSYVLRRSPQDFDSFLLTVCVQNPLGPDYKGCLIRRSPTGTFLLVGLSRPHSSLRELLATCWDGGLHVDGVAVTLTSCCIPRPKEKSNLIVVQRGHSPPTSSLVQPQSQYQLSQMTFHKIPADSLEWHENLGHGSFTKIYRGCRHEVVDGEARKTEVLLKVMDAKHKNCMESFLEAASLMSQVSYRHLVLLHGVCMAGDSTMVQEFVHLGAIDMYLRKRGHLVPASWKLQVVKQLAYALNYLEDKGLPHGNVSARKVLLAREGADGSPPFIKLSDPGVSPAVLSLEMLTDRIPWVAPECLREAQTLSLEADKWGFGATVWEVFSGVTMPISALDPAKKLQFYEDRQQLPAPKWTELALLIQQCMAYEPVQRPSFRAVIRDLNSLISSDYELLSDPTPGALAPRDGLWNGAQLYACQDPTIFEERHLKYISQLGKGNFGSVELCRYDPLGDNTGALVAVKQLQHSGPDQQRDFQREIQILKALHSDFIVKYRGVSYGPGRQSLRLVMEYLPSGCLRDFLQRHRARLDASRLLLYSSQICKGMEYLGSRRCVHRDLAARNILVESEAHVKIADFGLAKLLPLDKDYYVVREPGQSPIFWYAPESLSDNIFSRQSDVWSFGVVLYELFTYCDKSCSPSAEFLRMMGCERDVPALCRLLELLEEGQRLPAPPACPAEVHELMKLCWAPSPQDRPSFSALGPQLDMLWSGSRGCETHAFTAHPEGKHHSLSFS
In words: Inhibition of JAK3 (JH1 domain-catalytic) (unknown origin) at 1 uM.

The target of data set [6] is T1, Leucine-rich repeat serine/threonine-protein kinase 2. In words: Inhibition of LRRK2 in human PBMCs by ActivX KiNativ method.
The nature of data set [7]: Clearance in human liver microsomes. The class given is ADME. As to conditions: read-out: CLH. An outline of the steps:
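Human liver microsomal clearance.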
In general terms: Microsomes from liver hold many membrane-bound enzymes, among them those of drug oxidation.

For data set [8], the target named is Leucine-rich repeat serine/threonine-protein kinase 2 (Homo sapiens, UniProt Q5S007, G2019S). The data set can be described thus: Inhibition of GST-tagged truncated human recombinant LRRK2 G2019S mutant using fluorescein-labeled LRRKtide peptide substrate incubated for 90 mins. An outline of the steps:
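LRRK2 enzyme with fluorescein-LRRKtide in 50 mM HEPES pH 7.5, 3 mM MgCl2, 2 mM DTT, 0.01% Brij35. Final levels: 100 nM LRRKtide, 50 μM ATP, 1.7 μg/mL enzyme. Compound 11-point half-log series, top 32 μM. Reaction at room temperature, 2 h for wild type and 90 min for mutant. Stopped with EDTA plus Tb anti-phospho-ERM. TR-FRET 520/495 ratio read after 1 h. Geometric mean, n ≥ 2.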

Data set [9] deals with T3, Tyrosine-protein kinase JAK2. The data set can be described thus: Inhibition of JAK2 (unknown origin).
In data set [10] the target is T2, Tyrosine-protein kinase JAK1. The data set can be described thus: Inhibition of JAK1 (unknown origin).
Data set [11] has as its target T5, Tyrosine-protein kinase JAK3 (Homo sapiens, UniProt P52333).
T5 sequence (P52333 whole entry): T4 sequence (whole entry)
In words: Inhibition of JAK3 (unknown origin).

The source made the active and inactive calls. The calls are words filed in the database; no cut-off is given here.

T2 sequence (P23458 whole entry, the tested form may be a part): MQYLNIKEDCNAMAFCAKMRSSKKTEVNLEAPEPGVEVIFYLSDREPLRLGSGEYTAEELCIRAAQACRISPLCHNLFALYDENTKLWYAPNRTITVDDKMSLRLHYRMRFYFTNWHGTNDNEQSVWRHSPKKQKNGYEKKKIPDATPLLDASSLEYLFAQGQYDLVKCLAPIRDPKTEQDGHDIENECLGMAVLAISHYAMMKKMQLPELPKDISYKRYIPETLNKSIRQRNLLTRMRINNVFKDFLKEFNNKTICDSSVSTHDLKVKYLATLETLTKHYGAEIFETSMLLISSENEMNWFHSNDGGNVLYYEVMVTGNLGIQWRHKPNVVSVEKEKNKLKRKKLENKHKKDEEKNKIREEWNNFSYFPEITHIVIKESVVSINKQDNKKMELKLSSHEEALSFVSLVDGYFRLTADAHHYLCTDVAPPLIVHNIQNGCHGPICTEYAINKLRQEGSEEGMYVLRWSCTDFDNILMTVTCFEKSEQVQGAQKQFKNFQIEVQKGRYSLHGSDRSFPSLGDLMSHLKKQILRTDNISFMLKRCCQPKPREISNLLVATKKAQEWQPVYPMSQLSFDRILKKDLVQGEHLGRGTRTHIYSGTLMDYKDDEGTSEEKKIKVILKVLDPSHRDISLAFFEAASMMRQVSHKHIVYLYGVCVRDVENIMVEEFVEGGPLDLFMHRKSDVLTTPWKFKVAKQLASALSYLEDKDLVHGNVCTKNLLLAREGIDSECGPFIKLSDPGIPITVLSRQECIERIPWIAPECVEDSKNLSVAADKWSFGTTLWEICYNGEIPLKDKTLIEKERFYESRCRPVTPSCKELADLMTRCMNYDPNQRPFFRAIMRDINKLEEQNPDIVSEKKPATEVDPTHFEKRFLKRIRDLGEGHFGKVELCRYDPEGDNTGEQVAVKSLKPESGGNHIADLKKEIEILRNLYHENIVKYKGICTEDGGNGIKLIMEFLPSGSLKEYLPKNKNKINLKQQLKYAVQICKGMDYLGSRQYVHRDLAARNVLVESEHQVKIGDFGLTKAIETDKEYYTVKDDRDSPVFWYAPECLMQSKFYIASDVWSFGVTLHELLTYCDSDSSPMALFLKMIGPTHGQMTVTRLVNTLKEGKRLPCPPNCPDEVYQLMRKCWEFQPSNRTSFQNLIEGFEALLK
T1 sequence (Q5S007 whole entry, the tested form may be a part): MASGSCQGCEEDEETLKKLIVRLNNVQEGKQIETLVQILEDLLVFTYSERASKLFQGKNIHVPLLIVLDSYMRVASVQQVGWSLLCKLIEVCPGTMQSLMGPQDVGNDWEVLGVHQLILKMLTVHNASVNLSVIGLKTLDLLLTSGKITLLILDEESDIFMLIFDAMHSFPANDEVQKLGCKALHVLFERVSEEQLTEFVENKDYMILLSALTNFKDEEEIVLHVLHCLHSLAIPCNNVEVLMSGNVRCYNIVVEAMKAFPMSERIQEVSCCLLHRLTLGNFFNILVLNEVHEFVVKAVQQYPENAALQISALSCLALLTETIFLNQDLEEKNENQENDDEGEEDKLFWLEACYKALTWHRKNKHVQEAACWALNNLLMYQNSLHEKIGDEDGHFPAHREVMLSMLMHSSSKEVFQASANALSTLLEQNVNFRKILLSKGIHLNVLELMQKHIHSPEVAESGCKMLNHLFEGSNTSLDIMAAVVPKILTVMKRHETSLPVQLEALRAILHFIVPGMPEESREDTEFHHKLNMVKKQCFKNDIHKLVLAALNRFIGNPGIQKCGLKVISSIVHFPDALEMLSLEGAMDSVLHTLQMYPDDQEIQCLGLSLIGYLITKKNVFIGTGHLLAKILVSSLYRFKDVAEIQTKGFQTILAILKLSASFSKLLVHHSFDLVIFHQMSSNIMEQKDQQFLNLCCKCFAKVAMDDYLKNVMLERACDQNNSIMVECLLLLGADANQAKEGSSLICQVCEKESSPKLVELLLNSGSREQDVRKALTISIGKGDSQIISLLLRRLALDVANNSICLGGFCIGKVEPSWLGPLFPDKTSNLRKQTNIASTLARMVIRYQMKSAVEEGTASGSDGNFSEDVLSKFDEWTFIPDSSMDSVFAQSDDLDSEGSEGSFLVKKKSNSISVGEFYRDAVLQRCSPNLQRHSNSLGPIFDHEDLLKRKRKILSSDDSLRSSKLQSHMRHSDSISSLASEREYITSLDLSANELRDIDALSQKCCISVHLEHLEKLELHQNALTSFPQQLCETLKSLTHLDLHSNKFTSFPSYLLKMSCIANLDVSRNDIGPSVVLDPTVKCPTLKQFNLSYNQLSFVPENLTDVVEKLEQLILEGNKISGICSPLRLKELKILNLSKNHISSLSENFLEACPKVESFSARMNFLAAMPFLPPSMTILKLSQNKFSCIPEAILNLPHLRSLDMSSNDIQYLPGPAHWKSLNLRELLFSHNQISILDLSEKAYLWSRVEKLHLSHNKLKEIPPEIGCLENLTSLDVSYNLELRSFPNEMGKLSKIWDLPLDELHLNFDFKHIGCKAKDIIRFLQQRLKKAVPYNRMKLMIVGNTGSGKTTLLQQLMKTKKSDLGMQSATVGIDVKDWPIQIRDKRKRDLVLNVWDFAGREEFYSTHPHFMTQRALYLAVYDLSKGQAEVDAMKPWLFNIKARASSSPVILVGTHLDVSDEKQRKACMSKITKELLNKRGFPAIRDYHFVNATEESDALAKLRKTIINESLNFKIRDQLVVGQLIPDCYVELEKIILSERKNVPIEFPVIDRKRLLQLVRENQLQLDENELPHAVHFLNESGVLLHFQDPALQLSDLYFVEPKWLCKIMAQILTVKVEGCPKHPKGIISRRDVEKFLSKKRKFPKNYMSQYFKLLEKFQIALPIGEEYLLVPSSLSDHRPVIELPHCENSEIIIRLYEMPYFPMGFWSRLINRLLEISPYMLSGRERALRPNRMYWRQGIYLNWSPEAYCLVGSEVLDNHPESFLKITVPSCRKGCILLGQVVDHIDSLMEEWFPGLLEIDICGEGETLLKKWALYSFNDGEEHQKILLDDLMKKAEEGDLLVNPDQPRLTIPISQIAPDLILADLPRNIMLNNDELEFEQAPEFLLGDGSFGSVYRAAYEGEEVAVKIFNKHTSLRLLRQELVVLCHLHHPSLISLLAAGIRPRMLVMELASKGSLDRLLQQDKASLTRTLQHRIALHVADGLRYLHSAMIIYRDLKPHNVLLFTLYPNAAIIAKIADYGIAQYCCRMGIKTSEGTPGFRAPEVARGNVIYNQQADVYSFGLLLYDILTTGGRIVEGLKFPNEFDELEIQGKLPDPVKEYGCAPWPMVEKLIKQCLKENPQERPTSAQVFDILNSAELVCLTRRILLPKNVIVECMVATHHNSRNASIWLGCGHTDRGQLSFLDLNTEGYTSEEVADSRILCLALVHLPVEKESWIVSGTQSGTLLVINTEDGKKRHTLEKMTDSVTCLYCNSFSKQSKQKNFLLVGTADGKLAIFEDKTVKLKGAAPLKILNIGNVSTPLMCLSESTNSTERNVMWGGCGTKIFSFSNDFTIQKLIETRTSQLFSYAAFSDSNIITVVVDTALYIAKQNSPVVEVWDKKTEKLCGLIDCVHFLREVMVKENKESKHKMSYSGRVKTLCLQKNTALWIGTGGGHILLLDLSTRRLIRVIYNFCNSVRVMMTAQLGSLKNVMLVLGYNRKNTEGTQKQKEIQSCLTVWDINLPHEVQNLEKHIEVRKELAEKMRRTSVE
T3 sequence (O60674 whole entry, the tested form may be a part): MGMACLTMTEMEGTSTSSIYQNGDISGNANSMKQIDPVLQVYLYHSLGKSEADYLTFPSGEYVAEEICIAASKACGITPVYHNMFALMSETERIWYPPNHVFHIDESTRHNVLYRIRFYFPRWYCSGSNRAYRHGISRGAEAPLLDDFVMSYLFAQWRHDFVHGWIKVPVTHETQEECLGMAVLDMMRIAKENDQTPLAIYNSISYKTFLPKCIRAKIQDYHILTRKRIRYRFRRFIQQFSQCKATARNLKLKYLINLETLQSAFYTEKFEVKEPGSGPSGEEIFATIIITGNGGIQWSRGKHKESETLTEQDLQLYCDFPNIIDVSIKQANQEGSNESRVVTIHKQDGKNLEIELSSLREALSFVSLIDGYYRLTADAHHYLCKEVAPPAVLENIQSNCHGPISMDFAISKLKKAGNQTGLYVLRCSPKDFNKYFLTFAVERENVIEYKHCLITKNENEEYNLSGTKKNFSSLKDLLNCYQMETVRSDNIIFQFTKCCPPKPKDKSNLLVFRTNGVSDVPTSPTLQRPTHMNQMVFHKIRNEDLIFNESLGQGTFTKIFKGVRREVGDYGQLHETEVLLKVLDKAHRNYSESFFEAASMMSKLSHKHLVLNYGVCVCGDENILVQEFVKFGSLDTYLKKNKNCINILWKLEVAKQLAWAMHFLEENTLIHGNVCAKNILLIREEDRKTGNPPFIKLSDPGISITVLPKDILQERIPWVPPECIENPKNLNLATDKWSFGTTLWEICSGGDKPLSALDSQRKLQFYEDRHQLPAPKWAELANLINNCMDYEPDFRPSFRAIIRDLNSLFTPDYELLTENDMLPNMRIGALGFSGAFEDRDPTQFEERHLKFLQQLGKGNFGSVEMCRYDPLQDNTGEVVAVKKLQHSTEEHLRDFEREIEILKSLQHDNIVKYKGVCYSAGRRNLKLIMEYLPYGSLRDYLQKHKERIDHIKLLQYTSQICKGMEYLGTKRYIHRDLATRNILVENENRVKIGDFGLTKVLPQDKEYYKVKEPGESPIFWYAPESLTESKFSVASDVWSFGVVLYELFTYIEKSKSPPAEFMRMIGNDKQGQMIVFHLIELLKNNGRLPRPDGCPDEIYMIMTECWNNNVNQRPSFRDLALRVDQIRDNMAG
Sequence of Leucine-rich repeat serine/threonine-protein kinase 2 (Homo sapiens, UniProt Q5S007, G2019S) (Q5S007 whole entry G2019S, the tested form may be a part): as the sequence (Q5S007 whole entry, the tested form may be a part) above, with G2019S counted along it

In the case of `CN(C)c1ncnc2[nH]cc(-c3cccc(C#N)c3)c12`, the IC50 – broadly, the concentration that gives 50% inhibition – in data set [1] was determined as 89 nM; in [6] it was 42 nM. For the same compound, the inhibition entry in data set [2], in data set [3], in [4] and in data set [5] was “inactive” in each case. Also, the CLint scaled in [7] was found to be 70 mL/min/kg.

Regarding `C[C@H]1CCCN(c2ncnc3[nH]cc(-c4cccc(C#N)c4)c23)C1`, the IC50 in [8] turned out to be 49 nM; in [1], 210 nM; in [9] it was 575 nM; in data set [10], 1620 nM; in data set [11], 54 nM. In [7], the CLint scaled came to 220 mL/min/kg.
